Among the data in ChEMBL document CHEMBL1135476, “Synthesis and structure-activity relationship study of potent trypanocidal thio semicarbazone inhibitors of the trypanosomal cysteine protease cruzain” (J Med Chem, 2002) are IC50 and Cell survived values, retold here.

The target of test [1] is Cruzipain (Trypanosoma cruzi, UniProt P25779). Briefly: Inhibitory activity against Trypanosoma cruzi cathepsin L-like protease (cruzain) was determined using purified recombinant protein. The essentials: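 Purified recombinant cruzain (1 nM) preincubated 5 min at room temperature with inhibitor (20-50000 nM; seven concentrations) in 100 mM sodium acetate, 5 mM DTT, pH 5.50. DMSO 0.7% in assay. IC50 read graphically from linear portion of inhibition vs log[I], at least two points in linear range.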
Cruzipain, sequence (P25779 whole entry): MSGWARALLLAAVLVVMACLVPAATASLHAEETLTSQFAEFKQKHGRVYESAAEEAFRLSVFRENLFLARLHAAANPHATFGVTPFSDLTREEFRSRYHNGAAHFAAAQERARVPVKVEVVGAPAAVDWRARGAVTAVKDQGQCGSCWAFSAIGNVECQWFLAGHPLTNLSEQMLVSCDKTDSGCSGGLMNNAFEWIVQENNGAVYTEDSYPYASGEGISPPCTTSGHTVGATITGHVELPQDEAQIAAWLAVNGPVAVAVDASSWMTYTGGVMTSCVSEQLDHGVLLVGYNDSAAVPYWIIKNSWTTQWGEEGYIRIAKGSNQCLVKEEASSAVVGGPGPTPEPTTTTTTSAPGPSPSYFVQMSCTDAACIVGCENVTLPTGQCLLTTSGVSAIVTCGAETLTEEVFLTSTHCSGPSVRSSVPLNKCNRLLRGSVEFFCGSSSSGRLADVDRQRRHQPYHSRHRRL

Test [2] relates to Trypanosoma cruzi. As to the kind of experiment: Tested for the trypanocidal property against infected host cells (Trypanosoma cruzi) using a cell culture assay. Type of test: functional. The essentials: (§1)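 Irradiated (5000 rad) J774 macrophages were plated 24 h before infection with ~10^6 T. cruzi Y-strain trypomastigotes per well; the trypomastigotes came from BESM cell culture supernatants. Parasites were removed at 2 h, then compound was given at 10 μM (stocks 10 mM in DMSO) in RPMI-1640 with FCS at 37 °C, 5% CO2, refreshed every 48 h. DMSO blank served as control. Cultures were followed by phase microscopy for up to […], scoring intracellular cycle duration and host-cell survival and toxicity.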

For test [3], the system named is Trypanosoma cruzi. As to the kind of experiment: Trypanocidal activity in infected host cells. Type of test: functional. The gist of the method: as §1
Test [4] has as its system Trypanosoma cruzi. Briefly: Tested for the trypanocidal property against infected host cells (Trypanosoma cruzi) using a cell culture assay. Type of test: functional. The essentials:
as §1

For orientation: IC50 means the concentration needed to halve the response being measured. Take `COc1ccc(/C=N/NC(N)=S)cc1O`: the IC50 in test [1] is over 10000 nM.
On the same count and under the same terms, the result for `NC(=O)N/N=C/c1ccc(-c2ccc(Cl)cc2)o1` reads over 10000 nM.
As to `CC/C(=N\N=C(\N)S)c1cccc(Br)c1`, in test [2], the Cell survived was over 46 days.
With `NC(=S)N1CCC(c2cccc(Br)c2)=N1`, the IC50 in test [1] was found to be 200 nM. Further, the Cell survived in test [3] came to 5 days.
As for `FC(F)(F)c1ccc(NC(=S)N2CCC(c3cccc(Br)c3)=N2)cc1`, in test [1], the IC50 was over 10000 nM.
As for `N/C(S)=N/N=C/c1ccc(-c2ccc(Cl)cc2)o1`, the IC50 in test [1] is 300 nM. In test [4], this molecule gave a Cell survived of 15 days.
For the molecule `CC/N=C(\S)N1CCC(c2cccc(Br)c2)=N1`, the IC50 in test [1] was over 10000 nM.
Turning to `C/C(=N\NC(N)=O)c1cccc(Cl)c1`, in test [1], the IC50 is over 10000 nM.
Same read-out and setting: the same measure for `CC/C(=N\N=C(/S)Nc1ccccc1)c1cccc(Br)c1`: over 10000 nM.
As to `S=C(NCc1ccco1)N1CCC(c2cccc(Br)c2)=N1`, the IC50 in test [1] is over 10000 nM.
On the same count and under the same terms, the result for `N/C(S)=N/N=C/c1ccc(-c2cccc(Cl)c2)o1` reads 140 nM.
Turning to `NC(=S)N1CCC(c2ccc(Cl)c(Cl)c2)=N1`, in test [1], the IC50 was 60 nM. In test [3], this molecule registered a Cell survived of over 41 days.
For `C/C(=N\N=C(\N)S)c1cccc(C(F)(F)F)c1`, in that order: 170 nM and 15 days.
`CN(C)c1ccc(/C=N/N=C(/N)S)c2ccccc12`: the IC50 in test [1] is over 10000 nM.
Still for that read-out and setting: the result for `C/C(=N\NC(N)=O)c1cccc(C(F)(F)F)c1` reads over 10000 nM.
Regarding `CC1CN(C(=N)S)N=C1c1cccc(Br)c1` (stereo not drawn), the Cell survived in test [3] was over 22 days.
As to `N/C(S)=N/N=C/c1ccc(Cl)c(Cl)c1`, the IC50 in test [1] worked out at 460 nM.
On the same count and under the same terms, the same measure for `N/C(S)=N/N=C/c1cc(Cl)cc(Cl)c1`: 560 nM; for `C/C(=N\NC(N)=O)c1ccc(Cl)c(Cl)c1`: over 10000 nM; for `CC/C(=N\N=C(\N)S)c1ccccc1`: over 10000 nM.
Same read-out and setting: the same measure for `CC/C(=N\N=C(/S)NC)c1cccc(Br)c1`: over 10000 nM; for `CC/C(=N\NC(N)=O)c1cccc(C(F)(F)F)c1`: over 10000 nM; for `CC/C(=N\NC(N)=O)c1cccc(Cl)c1`: over 10000 nM.
On to `C/C(=N\N=C(\N)S)c1cccc(Br)c1`, for which the Cell survived in test [3] came out at 22 days.
On to `NC(=O)N/N=C/c1ccc(-c2cccc(Cl)c2)o1`, for which, in test [1], the IC50 was over 10000 nM.
The same measure, in the same setting: the same measure for `CC/C(=N\N=C(\N)S)c1ccc2cc(OC)ccc2c1`: over 10000 nM.
Consider `C/C(=N\N=C(\N)S)c1cc(C(F)(F)F)cc(C(F)(F)F)c1`, for which the IC50 in test [1] is 60 nM. The molecule further showed a Cell survived in test [3] of 7 days.
For `CC/C(=N\NC(N)=O)c1cc(C(F)(F)F)cc(C(F)(F)F)c1`, in test [1], the IC50 is over 10000 nM.
As for `C/C(=N\N=C(\N)S)c1ccc(Br)s1`, in test [1], the IC50 was 3800 nM.
On to `CC/C(=N\N=C(\N)S)c1ccc(Br)cc1`, for which the IC50 in test [1] is over 10000 nM.
On the same count and under the same terms, the same measure for `NC(=S)N/N=C/c1ccc(-c2ccc(Br)cc2)o1`: 280 nM.
On the same count and under the same terms, the result for `C/C(=N\N=C(\N)S)c1ccc(Cl)s1` reads 1900 nM.
As to `NC(=S)N1CCC(c2cccc(Cl)c2)=N1`, the IC50 in test [1] amounted to 270 nM. In addition, the Cell survived in test [3] stood at 5 days.
As for `C/C(=N\N=C(\N)S)c1ccccc1Cl`, in test [1], the concentration for half-maximal inhibition (IC50) was over 10000 nM.
The same measure, in the same setting: the result for `CC/C(=N\N=C(\N)S)c1ccc(Cl)cc1Cl` reads over 10000 nM.
In the case of `N=C(S)N/N=C/c1ccccc1C(F)(F)F`, the IC50 in test [1] was over 10000 nM.
Regarding `C/C(=N\NC(N)=O)c1cccc(Br)c1`, in test [1], the IC50 is over 10000 nM.
Consider `FC(F)(F)c1cccc(NC(=S)N2CCC(c3cccc(Cl)c3)=N2)c1`, for which the IC50 in test [1] worked out at 1700 nM.
Same read-out and setting: the same measure for `CCC(NNC(N)=S)c1cccc(Br)c1` (stereo not drawn): over 10000 nM.
In the case of `CC1CN(C(=N)S)N=C1c1cccc(Cl)c1` (stereo not drawn), the IC50 in test [1] turned out to be 230 nM. The same molecule came in with a Cell survived in test [3] of over 41 days.
For `S=C(Nc1cccc(Cl)c1)N1CCC(c2cccc(Br)c2)=N1`, in that order: 1000 nM and 5 days.
For `C/C(=N\N=C(\N)S)c1ccc(Cl)c(Cl)c1`, in that order: 50 nM and over 41 days.
Turning to `N=C(S)N/N=C/c1cccc(C(F)(F)F)c1`, the IC50 in test [1] was found to be 480 nM.
In the case of `N=C(S)N/N=C/c1cc(C(F)(F)F)cc(C(F)(F)F)c1`, the IC50 in test [1] amounted to 320 nM.
The same measure, in the same setting: the result for `C/C(=N\N=C(\N)S)c1ccccc1Br` reads 3900 nM; that for `CC/C(=N\N=C(/S)NCc1ccco1)c1cccc(Br)c1`, over 10000 nM.
Take `CC/C(=N\N=C(\N)S)c1cccc(Cl)c1`: in test [1], the IC50 turned out to be 220 nM. In addition, in test [2], the Cell survived is 22 days.
On the same counts, the results for `COc1ccc2ccccc2c1/C=N/N=C(/N)S` are 560 nM and 5 days.
Regarding `S=C(Nc1ccccc1)N1CCC(c2cccc(Br)c2)=N1`, in test [1], the IC50 was over 10000 nM.
As to `CC1CN(C(=N)S)N=C1c1cccc(C(F)(F)F)c1` (stereo not drawn), the IC50 in test [1] is 40 nM. The Cell survived in test [3] was over 41 days.
As for `CC/N=C(\S)N/N=C(\CC)c1cccc(Br)c1`, in test [1], the IC50 is over 10000 nM.
Turning to `C/N=C(\S)N1CCC(c2cccc(Br)c2)=N1`, the IC50 in test [1] was over 10000 nM.
On the same count and under the same terms, the same measure for `N/C(S)=N/N=C/c1cc(C#Cc2ccccc2)cs1`: over 10000 nM; for `C/C(=N\N=C(\N)S)c1ccc(N2CCOCC2)cc1`: over 10000 nM.
Same read-out and setting: the result for `CC/C(=N\N=C(/S)NC(C)C)c1cccc(Br)c1` reads over 10000 nM; that for `CC/C(=N\N=C(\N)S)c1ccc(OC)cc1`, over 10000 nM; that for `CCCCCCNC(=S)N1CCC(c2cccc(Br)c2)=N1`, 1400 nM.
On the same count and under the same terms, the result for `CC/C(=N\NC(N)=O)c1ccc(Cl)c(Cl)c1` reads over 10000 nM.
As for `CC1CN(C(=N)S)N=C1c1ccc(Cl)c(Cl)c1` (stereo not drawn), in test [1], the IC50 was 70 nM. Moreover, in test [3], the Cell survived was determined as 15 days.
For `N=C(S)N1CCC(c2cccc(C(F)(F)F)c2)=N1`, in that order: 80 nM and 5 days.
For `CC/C(=N\NC(N)=O)c1cccc(Br)c1`, the IC50 in test [1] is over 10000 nM.
`CC/C(=N\N=C(/S)NCCN1CCNCC1)c1cccc(Br)c1`: the IC50 in test [1] was over 10000 nM.
On the same count and under the same terms, the result for `Cn1nc(C(F)(F)F)cc1-c1ccc(/C=N/N=C(/N)S)s1` reads 7000 nM.
In the case of `N/C(S)=N/N=C/c1cccc(Br)c1`, in test [1], the IC50 was 1300 nM. In addition, in test [3], the Cell survived turned out to be 8 days.
Take `S=C(NCCN1CCOCC1)N1CCC(c2cccc(Br)c2)=N1`: the IC50 in test [1] was over 10000 nM.
Same read-out and setting: the same measure for `NC(=O)N/N=C/c1ccc(-c2ccc(Br)cc2)o1`: over 10000 nM.
For `CC/C(=N\N=C(\N)S)c1ccc(Cl)c(Cl)c1`, the IC50 in test [1] amounted to 20 nM. The same molecule showed a Cell survived in test [3] of 9 days.
Consider `CC/C(=N\N=C(\N)S)c1cccc(F)c1`, for which, in test [1], the IC50 is over 10000 nM.
Turning to `CC/C(=N\N=C(\N)S)c1cccc(C(F)(F)F)c1`, in test [1], the IC50 stood at 50 nM. Moreover, the Cell survived in test [2] was over 41 days.
For the molecule `COc1cccc(/C(C)=N/N=C(/N)S)c1`, in test [1], the IC50 was over 10000 nM.
Still for that read-out and setting: the same measure for `CC(C)/N=C(\S)N1CCC(c2cccc(Br)c2)=N1`: over 10000 nM.
The same measure, in the same setting: the same measure for `CC/C(=N\N=C(\N)S)c1ccc(Cl)cc1`: over 10000 nM.
As for `CC/C(=N\N=C(\N)S)c1cc(C(F)(F)F)cc(C(F)(F)F)c1`, in test [1], the IC50 turned out to be 20 nM. Moreover, in test [3], the Cell survived is 20 days.
Consider `N/C(S)=N/N=C/c1cccc(Cl)c1Cl`, for which, in test [1], the IC50 was over 10000 nM.
As to `COc1ccccc1-c1ccc(/C=N/N=C(/N)S)o1`, the IC50 in test [1] was 280 nM. Further, the Cell survived in test [4] came out at 8 days.
`N/C(S)=N/N=C/c1cccn1S(=O)(=O)c1ccccc1`: the IC50 in test [1] was found to be 2800 nM.
Still for that read-out and setting: the result for `CC/C(=N\N=C(/S)Nc1ccc(C(F)(F)F)cc1)c1cccc(Br)c1` (stereo in doubt) reads over 10000 nM.
As to `CC/C(=N\N=C(/S)Nc1ccc(C(F)(F)F)cc1)c1cccc(Br)c1` (stereo in doubt; 5c), in test [1], the IC50 is 1600 nM. This molecule came in with a Cell survived in test [3] of 5 days.
